Data on five molecules can be found in ChEMBL document CHEMBL1140574, “Design, synthesis, and antimalarial activity of structural chimeras of thiosemicarbazone and ferroquine analogues” (Bioorg Med Chem Lett, 2007).

Usually IC90 stands for the point of the concentration-response curve where the effect stands at 90%. A high value points to weaker potency. In general, pIC50 refers to the IC50 on a negative log10 scale, so that one unit is a factor of ten.

The structures appear in SMILES notation. pIC50: −log10 of the molar value. Active and inactive are the calls of the source. No cut-off for these calls is given here.

For experiment [1], the system named is Plasmodium falciparum. Description: Antimalarial activity against chloroquine-sensitive Plasmodium falciparum 3D7. The experiment is classed as functional, organism-based. The gist of the method: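 Parasites kept in RPMI 1640 with 10% human serum, 25 mM Hepes, 25 mM NaHCO3, in A-positive human erythrocytes at 37 °C (10% O2, 5% CO2, 85% N2, 95% humidity). Twofold serial dilutions, final 0.01 to 200 µM, in 1% DMSO/RPMI; 42 h incubation. [3H]hypoxanthine uptake measured by scintillation after freeze-thaw lysis and filter harvest; IC50 by nonlinear regression of log-dose/response curves.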

Experiment [2] concerns the target T1, Falcipain 2 (Plasmodium falciparum, UniProt Q9N6S8).
T1 sequence (Q9N6S8 whole entry): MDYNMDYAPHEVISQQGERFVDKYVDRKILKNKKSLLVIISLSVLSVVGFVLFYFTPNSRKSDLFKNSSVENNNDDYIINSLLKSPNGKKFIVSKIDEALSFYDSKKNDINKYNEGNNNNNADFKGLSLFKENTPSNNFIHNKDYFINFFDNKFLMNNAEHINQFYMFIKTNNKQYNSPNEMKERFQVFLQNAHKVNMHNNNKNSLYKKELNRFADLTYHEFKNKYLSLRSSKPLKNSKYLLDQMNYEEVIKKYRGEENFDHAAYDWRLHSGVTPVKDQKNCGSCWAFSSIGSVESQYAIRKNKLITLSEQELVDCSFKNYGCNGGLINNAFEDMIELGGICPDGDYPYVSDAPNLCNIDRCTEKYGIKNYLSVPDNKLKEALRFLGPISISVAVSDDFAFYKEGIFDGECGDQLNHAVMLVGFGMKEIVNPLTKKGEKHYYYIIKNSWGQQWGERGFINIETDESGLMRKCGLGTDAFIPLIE
Description: Inhibition of Plasmodium falciparum W2 recombinant falcipain-2 activity.

Experiment [3] relates to Plasmodium falciparum. As to the kind of experiment: Antimalarial activity against chloroquine-resistant Plasmodium falciparum Bre1. It counts as functional, organism-based. The gist of the method: (§1)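 Parasites cultured in A-positive human erythrocytes in RPMI 1640 with 10% human serum, 25 mM Hepes, 25 mM NaHCO3, 37 °C, 10% O2/5% CO2/85% N2. Compounds dissolved in DMSO 1% in RPMI, twofold serial dilutions, final […]; 42 h incubation; [3H]hypoxanthine uptake read by scintillation after freeze-thaw lysis; IC50 by nonlinear regression of log-dose/response curves.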

For experiment [4], the system named is Plasmodium falciparum. Description: Antimalarial activity against chloroquine-resistant Plasmodium falciparum W2. The experiment is classed as functional, organism-based. In outline: as §1
The test system of experiment [5] is Plasmodium falciparum. As to the kind of experiment: Antimalarial activity against chloroquine-resistant Plasmodium falciparum FCR3. The experiment is classed as functional, organism-based. The gist of the method: as §1
Experiment [6] concerns Plasmodium falciparum. Description: Antimalarial activity against Plasmodium falciparum W2 as food vacuole abnormality. The experiment is classed as functional, organism-based.

`C/C(=N\NC(=S)NCCNc1ccnc2cc(Cl)ccc12)c1ccc(Br)cc1` showed a concentration for an effect of 90% (IC90) in experiment [1] of 26300 nM. Besides, the pIC50 in experiment [2] was 4.89.

`C/C(=N\NC(=S)NCCCNc1ccnc2cc(Cl)ccc12)c1ccc(Cl)c(Cl)c1` had an IC90 in experiment [1] of 1400 nM. Besides, in experiment [2], the pIC50 was below 4.70.

Take `CCN(CC)CCCC(C)Nc1ccnc2cc(Cl)ccc12` (stereo not drawn) [CHLOROQUINE]: the 90% effect concentration (IC90) was 722 nM in experiment [3], 41.7 nM in experiment [1], 992 nM in experiment [4] and 1180 nM in experiment [5].

`C/C(=N\NC(=S)NCCCNc1ccnc2cc(Cl)ccc12)c1ccc(Br)cc1` displayed a concentration for an effect of 90% (IC90) in experiment [1] of 25800 nM. Also, the negative-log IC50 (pIC50) in experiment [2] was below 4.70.

`C/C(=N\NC(=S)NCCNc1ccnc2cc(Cl)ccc12)c1ccc(Cl)c(Cl)c1` had a concentration for an effect of 90% (IC90) in experiment [1] of 2400 nM. Besides, in experiment [6], the result was Active. The pIC50 in experiment [2] was 5.35.
